Experimental data: ChEMBL document CHEMBL1124794, “Synthesis, chemistry, and antineoplastic activity of alpha-halopyridinium salts: potential pyridone prodrugs of acylated vinylogous carbinolamine tumor inhibitors” (J Med Chem, 1990)
Where “and” joins values, the source holds several entries; their conditions need not be identical. Identical values can stand only once.

Legend:
[1] = In vivo activity against murine M5076 tumor system at the dose of 100 mg/kg, activity expressed as TDS; 6/10; format: functional, Mus musculus
How it was run: (§1)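 M5076: ascitic fluid with ca. 10^6 cells inoculated ip into CD2F1 mice. Dosing started 24 h after inoculation and was then given every 4 days for four doses in total, from solutions or suspensions made fresh each day. Toxicity day survivors were scored on day 5. Body weight difference is day 14 minus day 1. %T/C is based on median survival time versus controls.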

[2] = Half life at the concentration of 0.05 M.
MX1 [3] = experiment: In vivo activity against murine MX-1 tumor system at the dose of 37.5 mg/kg, activity expressed as %T/C.; format: functional, Mus musculus
[4] = Half life at the pH 7.0; format: ADME; settings: buffer
How it was run: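 Pyridinium-to-pyridone hydrolysis in 0.05 M phosphate buffer, ionic strength 0.25 M, 25 °C. pH set by meter. Loss of the pyridinium UV absorption maximum was followed over time to give pseudo-first-order k_obs and half-life.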

[5] = Effect of phosphate buffer on the hydrolysis of alpha Fluoropyridinium Moity at the concentration of 0.10M, pH 6.5, 25 degree C; format: ADME
How it was run: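 α-Fluoropyridinium hydrolysis to pyridone in phosphate buffer at 0.02, 0.05 or 0.10 M, pH 6.5 or 8.0, ionic strength […] °C. Pyridinium UV absorbance maximum followed with time to give pseudo-first-order kobs and half-life.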

MX1 [6] = experiment: In vivo activity against murine MX-1 tumor system at the dose of 75 mg/kg, activity expressed as TDS; 4/6; format: functional, Mus musculus
L1210 [7] = experiment: In vivo activity against murine L1210 tumor system at the dose of 25 mg/kg, activity expressed as TDS; 6/6; format: functional, Mus musculus
How it was run: as §1, with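 “L1210 lymphocytic leukemia:” for “M5076:”, “injected” for “inoculated”, “repeated daily” for “then given every 4 days”, “five” for “four”, “5” for “14”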

[8] = In vivo activity against murine M5076 tumor system at the dose of 50 mg/kg, activity expressed as KE; format: functional, Mus musculus
P388 [9] = experiment: In vivo activity against P388 Lymphocytic Leukemia in CD2F1 mice at the dose of 100 mg/kg, activity expressed as % T/C; format: functional, Mus musculus
How it was run: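 CD2F1 mice were inoculated with ascitic fluid holding ca. 10^6 P388 cells. Drug was given daily from 24 h after inoculation, from solutions or suspensions made fresh each day, some as a saline suspension. TDS is survivors/initial animals on day 5. BWD is body weight on day 5 minus day 1. %T/C compares median survival of treated and control mice.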

[10] = Half life at the ionic strength; format: ADME
[11] = Half life at the pH 3.0; format: ADME; settings: buffer
How it was run: (§2)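 Bis-carbamate in acetonitrile–water (1:1; buffer added to a 0.5 mg/mL acetonitrile solution), 0.05 M buffer, ionic strength 0.136 (KCl), 25 ± 0.1 °C. Buffers: phosphate pH 2.0; citrate pH 3.0–3.5; succinate pH 4.0; acetate pH 5.0; phosphate pH 6.0–8.0; borate pH 9.0; carbonate pH 10.0. HPLC bis-carbamate peak-area loss, ln(area0/areat) vs time slope = kobs. Duplicates averaged.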

[12] = In vivo activity against murine M5076 tumor system at the dose of 36 mg/kg, activity expressed as KE; format: functional, Mus musculus; how it was run: as §1
P388 [13] = experiment: In vivo activity against P388 Lymphocytic Leukemia in CD2F1 mice at the dose of 25 mg/kg, activity expressed as KE; format: functional, Mus musculus
[14] = Half life at the pH 3.5; format: ADME; settings: buffer; how it was run: as §2
L1210 [15] = experiment: In vivo activity against murine L1210 tumor system at the dose of 21.6 mg/kg, activity expressed as body weight difference; T-C; format: functional, Mus musculus
How it was run: as §1, with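 “L1210 lymphocytic leukemia:” for “M5076:”, “injected” for “inoculated”, “repeated daily” for “then given every 4 days”, “five” for “four”, “5” for “14”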

[16] = In vivo activity against murine M5076 tumor system at the dose of 100 mg/kg, activity expressed as %T/C; 10/10.; format: functional, Mus musculus; how it was run: as §1
L1210 [17] = experiment: In vivo activity against murine L1210 tumor system at the dose of 60mg/kg, activity expressed as %T/C.; format: functional, Mus musculus
How it was run: as §1, with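 “L1210 lymphocytic leukemia:” for “M5076:”, “injected” for “inoculated”, “repeated daily” for “then given every 4 days”, “five” for “four”, “5” for “14”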

[18] = Effect of phosphate buffer on carbamate hydrolysis in acetonitrile-water at the concentration of 0.05 M on pH 7.4, 25 degree C.
How it was run: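 Bis-carbamate in acetonitrile–water (1:1), 25 ± 0.1 °C. Citrate buffer at pH 3.0 or phosphate buffer at pH 7.4, at 0.01, 0.025 or 0.05 M, ionic strength 0.136 (KCl). Kinetics followed by HPLC as the decrease in bis-carbamate peak area. The regression slope of ln(area0/areat) vs time gave pseudo-first-order kobs. Duplicates averaged.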

Compound | TDS [1] | T1/2 [2] | T/C (MX1 [3]) | half-life [4] | K obs [5] | TDS (MX1 [6]) | TDS (L1210 [7]) | KE [8] | T/C (P388 [9]) | T1/2 [10] | half-life [10] | half-life [11] | KE [12] | KE (P388 [13]) | half-life [14] | BWD (L1210 [15]) | TDS [16] | T/C (L1210 [17]) | k obs [18]
CC(C)NC(=O)OCc1c(COC(=O)NC(C)C)c(-c2cc[n+](C)c(F)c2)n2c1CCC2.[I-] | 6 | 96.2 min | 69% | 33.8 min | 0.0138 min⁻¹ | 4 | 6 | -1.59 | – | – | – | – | – | – | – | – | – | – | –
CC(C)NC(=O)OCc1c(COC(=O)NC(C)C)c(-c2ccn(C)c(=O)c2)n2c1CCC2 | – | – | – | – | – | – | – | – | 148% | 55.89 min and 86.65 min | 53.5 min | 22.8 min | -1.69 | -0.5 | 32.5 min | -0.3 g | 10 | 141% | 0.000217 s⁻¹
